Experimental findings from ChEMBL document CHEMBL4251758, “Small Molecule Inhibition of MicroRNA miR-21 Rescues Chemosensitivity of Renal-Cell Carcinoma to Topotecan” (J Med Chem, 2018) are described below.

SMILES strings stand for the structures. Active and inactive are the calls of the source. The rule behind the calls is not given here.

For orientation: EC50 means the concentration needed to bring the measured effect to its halfway point. One may read the IC50 as the concentration at which inhibition is half-maximal.

In data set [1] the test system is microRNA 21. Kind of data set: Inhibition of miR-21 RNA in human HeLa cells harboring miR-21 binding sequence in 3'-UTR of firefly luciferase gene assessed as increase in luciferase expression incubated for 48 hrs by Bright-Glo luciferase reporter gene assay relative to control. In kind it is cell-based. The method, boiled down:
(§1)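 HeLa-miR21-Luc stable line (miR-21 site in the firefly luciferase 3′-UTR), 1000 cells per well. Compound or DMSO (0.1% final) added after overnight attachment, in triplicate, for 48 h. Bright-Glo luminescence was normalized to XTT viability (450 nm) and expressed as fold change relative to DMSO. At least three independent experiments.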
(Reporter assays use an easily measured gene product as a stand-in for the process of interest.)

Data set [2] has as its target microRNA 21. Put plainly: Inhibition of miR-21 RNA in human HeLa cells harboring miR-21 binding sequence in 3'-UTR of firefly luciferase gene assessed as increase in luciferase expression incubated for 48 hrs by Bright-Glo luciferase reporter gene assay. It is filed as cell-based. The method, boiled down: as §1
Data set [3] has as its target Luciferin 4-monooxygenase (Photinus pyralis) (UniProt P08659). Kind of data set: Inhibition of firefly luciferase activity up to 50 uM.
Data set [4] can be described thus: Inhibition of miR-125b RNA (unknown origin) transfected in human PC3 cells at 10 uM after 48 hrs by Bright-Glo luciferase reporter gene assay. It is filed as cell-based.
A further data set has as its system HeLa. Kind of data set: Inhibition of miR-182 RNA (unknown origin) transfected in human HeLa cells at 10 uM after 48 hrs by Bright-Glo luciferase reporter gene assay. In kind it is cell-based.
Data set [5] can be described thus: Inhibition of miR-221 RNA (unknown origin) transfected in human PC3 cells at 10 uM after 48 hrs by Bright-Glo luciferase reporter gene assay. It is filed as cell-based.
The test system of data set [6] is A498. Put plainly: Decrease in mature miR-21 expression levels in human A498 cells at 10 uM after 48 hrs by qRT-PCR analysis. It is filed as functional, cell-based.
The test system of a further data set is SK-OV-3. Put plainly: Decrease in mature miR-21 expression levels in human SKOV3 cells at 10 uM after 48 hrs by qRT-PCR analysis. In kind it is functional, cell-based. (In general: In qPCR the cycle at which signal appears reflects the starting amount.)
For another data set, the system named is A549. Put plainly: Decrease in mature miR-21 expression levels in human A549 cells at 10 uM after 48 hrs by qRT-PCR analysis. In kind it is functional, cell-based.
Data set [7] deals with microRNA 21. Kind of data set: Inhibition of promoter activity of miR-21 RNA (unknown origin) transfected in human HeLa cells at 10 uM after 48 hrs by Bright-Glo luciferase reporter gene assay. In kind it is cell-based. The method, boiled down:
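HeLa cells, 10,000 per well, treated after overnight attachment with 10 μM compound or DMSO (0.1% final) in triplicate for 48 h. Cells were then transfected for 3 h with 100 ng pGL4-miR21P (miR-21 promoter driving firefly luciferase) or empty pGL4.10. Medium was replaced with compound-containing medium for a further 24 h, followed by Bright-Glo luminescence read.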

The test system of another data set is MIA PaCa-2. Kind of data set: Cytotoxicity against human MIAPaCa2 cells after 72 hrs by XTT assay. It is filed as functional, cell-based. The conditions noted are these: MIA PaCa-2, 72 h. The method, boiled down:
(§2)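 Cells seeded at 500 per well, incubated overnight, then exposed to increasing compound concentrations (0.1% DMSO final, DMSO control) in triplicate for 72 h. Activated XTT added; absorbance read at 450 nm with 630 nm background at start and after 4 h at 37 °C, 5% CO2. Change normalized to DMSO as % viability; IC50 from variable-slope sigmoidal fit; three independent measurements.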

The next data set deals with A 172. Kind of data set: Cytotoxicity against human A172 cells after 72 hrs by XTT assay. It is filed as functional, cell-based. As to conditions: A 172, 72 h. The method, boiled down: as §2
(In general: Tetrazolium assays rely on reduction of a dye to a coloured formazan, in cell work by metabolically active cells.)

Data set [8] deals with A498. Kind of data set: Cytotoxicity against human A498 cells after 72 hrs by XTT assay. It is filed as functional, cell-based. The conditions noted are these: A498, 72 h. The method, boiled down: as §2
The test system of another data set is MCF7. Put plainly: Cytotoxicity against human MCF7 cells after 72 hrs by XTT assay. As to conditions: MCF7, 72 h. It is filed as functional, cell-based. The method, boiled down:
as §2

The subject of a further data set is NIH3T3. Kind of data set: Cytotoxicity against mouse NIH/3T3 cells up to 100 uM after 72 hrs by XTT assay. It is filed as cell-based. The conditions noted are these: nih3t3, 72 h. The method, boiled down:
as §2

For data set [9], the system named is microRNA 21. Put plainly: Inhibition of miR-21 RNA in human A498 cells assessed as potentiation of topotecan-induced cytotoxicity after 72 hrs by XTT assay. In kind it is cell-based. The method, boiled down:
(§3)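 The chemotherapeutic agent (topotecan) was titrated while the miR-21 inhibitor was held at a fixed concentration, 0.1% DMSO final, in triplicate. Cells were seeded at 500 per well and treated after overnight attachment. After 72 h, XTT was read at 450 nm (630 nm background) at start and after 4 h. Signal normalized to DMSO; IC50 from variable-slope sigmoidal fit.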

For data set [10], the target named is microRNA 21. Kind of data set: Inhibition of miR-21 RNA in human A498 cells assessed as potentiation of topotecan-induced inhibition of colony formation by measuring topotecan IC50 at 10 uM after 2 weeks by crystal violet staining-based microscopic analysis (reference value: 2 uM). In kind it is cell-based. The method, boiled down: (§4)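 A498 cells, 10,000 per well, seeded in 0.45% low-melt agarose in DMEM over a 0.7% agarose base layer, containing increasing compound concentrations or DMSO (0.1% final), in triplicate. For combinations, the inhibitor was held at 10 μM. After 2 weeks, colonies were stained with 0.1% crystal violet and imaged by z-stack microscopy. Colony counts were normalized to DMSO; IC50 from sigmoidal fit.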

For data set [11], the system named is A498. Put plainly: Induction of apoptosis in human A498 cells assessed as increase in caspase-3/7 activity at 10 uM after 24 hrs by Caspase-Glo 3/7 assay relative to control. In kind it is functional. In short, it runs like this: (§5)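 A498 cells, 10,000 per well, treated after overnight attachment for 24 h with DMSO (0.1%), 400 nM topotecan, 10 μM inhibitor, or topotecan plus inhibitor at those levels. Caspase-3/7 activity read by Caspase-Glo 3/7 luminescence and normalized to DMSO. At least three independent experiments; unpaired t test.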

Data set [12] relates to microRNA 21. Put plainly: Inhibition of miR-21 RNA in human A498 cells assessed as potentiation of topotecan-induced apoptosis by measuring increase in caspase-3/7 activity at 10 uM after 24 hrs by Caspase-Glo 3/7 assay relative to control. In kind it is cell-based. Details: scale not given: the % may be the effect or the level left. The method, boiled down: as §5
In data set [13] the test system is microRNA 21. Kind of data set: Inhibition of miR-21 RNA in human A498 cells assessed as increase in PTEN expression at 10 uM after 48 hrs by Western blot analysis relative to control. In kind it is cell-based. The method, boiled down: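 A498 cells, 250,000 per well, treated with 10 μM compound or DMSO (0.1%) for 48 h and lysed in RIPA buffer. Lysates were run on 10% SDS-PAGE, transferred to PVDF, and probed with rabbit anti-PTEN, anti-PDCD4 and anti-GAPDH, then HRP secondary. Chemiluminescence densitometry was normalized to GAPDH, then to DMSO.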

Data set [14] concerns the target microRNA 21. Kind of data set: Inhibition of miR-21 RNA in human A498 cells assessed as potentiation of topotecan-induced cytotoxicity by measuring topotecan IC50 at 10 uM after 72 hrs by XTT assay (reference value: 1 uM). In kind it is cell-based. In short, it runs like this:
as §3

Data set [15] has as its system microRNA 21. Kind of data set: Inhibition of miR-21 RNA in human A498 cells assessed as potentiation of topotecan-induced inhibition of colony formation by measuring reduction in topotecan IC50 at 10 uM after 2 weeks by crystal violet staining-based microscopic analysis relative to topotecan alone. In kind it is cell-based. The method, boiled down: as §4
Data set [16] has as its system microRNA 21. Put plainly: Inhibition of miR-21 RNA in human A498 cells assessed as potentiation of topotecan-induced apoptosis by measuring increase in caspase-3/7 activity at 10 uM after 24 hrs by Caspase-Glo 3/7 assay relative to topotecan alone. In kind it is cell-based. The method, boiled down:
as §5

Luciferin 4-monooxygenase (Photinus pyralis), sequence (P08659 whole entry): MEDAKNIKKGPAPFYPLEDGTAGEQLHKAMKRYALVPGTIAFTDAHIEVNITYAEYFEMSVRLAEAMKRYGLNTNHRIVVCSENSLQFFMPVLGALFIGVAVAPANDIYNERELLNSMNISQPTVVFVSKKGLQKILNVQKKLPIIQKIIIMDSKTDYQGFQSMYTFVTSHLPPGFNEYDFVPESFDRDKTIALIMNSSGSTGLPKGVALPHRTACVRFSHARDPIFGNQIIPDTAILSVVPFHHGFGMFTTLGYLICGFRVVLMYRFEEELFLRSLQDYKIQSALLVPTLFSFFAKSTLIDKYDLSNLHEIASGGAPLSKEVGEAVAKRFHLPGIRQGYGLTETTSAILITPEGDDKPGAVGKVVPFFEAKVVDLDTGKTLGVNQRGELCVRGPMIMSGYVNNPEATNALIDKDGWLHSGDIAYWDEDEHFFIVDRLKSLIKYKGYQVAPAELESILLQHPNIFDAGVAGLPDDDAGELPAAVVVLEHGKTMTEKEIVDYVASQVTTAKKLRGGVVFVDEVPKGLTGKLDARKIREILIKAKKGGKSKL

For `C#CCOc1ccc(-c2noc(-c3nnn(-c4cccc(/C(C)=N/O)c4)c3N)n2)cc1`, the fold change (FC) in the data set with microRNA 21 [1] worked out at 12.2; with microRNA 21 [13], 1.5; with microRNA 21 [15] it was 27; with microRNA 21 [16] it was 1.6. Further, the EC50 on microRNA 21 [2] was determined as 5.3 µM. Besides, the inhibition entry in the data set on microRNA 21 [2] and in the data set on microRNA 21 [9] was “Dose-dependent effect” each time. The inhibition result (in data set [3]; in [4]; in the data set on HeLa; in [5]; with microRNA 21 [7]) was “inactive” each time. The result in the data set with A498 [6], with SK-OV-3 and with A549 was inactive. The 50% inhibitory concentration (IC50) with MIA PaCa-2 is 6.7 µM; in the data set with A 172 it was 4.6 µM; in the data set with A498 [8], more than 100 µM; in the data set on MCF7, 4.5 µM; at microRNA 21 [10], 0.074 µM; on microRNA 21 [14], 0.09 µM. The results for the Activity entry in the data set on NIH3T3, in the data set with A498 [11] and in the data set with microRNA 21 [12] were “Non-Toxic”, 20% and 512%, respectively.
